Assay results reported in ChEMBL document CHEMBL4002606, “Discovery of FZU-03,010 as a self-assembling anticancer amphiphile for acute myeloid leukemia” (Bioorg Med Chem Lett, 2017).
Calls of active or inactive are those of the source. No cut-off for these calls is given here.

Columns and labels:
[1] = tested on: HL-60; test: Growth inhibition of human HL60 cells at 0.63 uM after 48 hrs by MTT assay relative to control; assay type: functional; settings: for inhibition of growth at 0.63 µM: HL-60, 48 h, read-out: GI
[2] = tested on: HL-60; test: Growth inhibition of human HL60 cells at 1.25 uM after 48 hrs by MTT assay relative to control; assay type: functional; settings: for inhibition of growth at 1.25 µM: HL-60, 48 h, read-out: GI
[3] = tested on: HL-60; test: Growth inhibition of human HL60 cells at 2.5 uM after 48 hrs by MTT assay relative to control; assay type: functional; settings: for inhibition of growth at 2.5 µM: HL-60, 48 h, read-out: GI
[4] = tested on: HL-60; test: Growth inhibition of human HL60 cells at 5 uM after 48 hrs by MTT assay relative to control; assay type: functional; settings: for inhibition of growth at 5 µM: HL-60, 48 h, read-out: GI
[5] = tested on: HL-60; test: Growth inhibition of human HL60 cells at 10 uM after 48 hrs by MTT assay relative to control; assay type: functional; settings: for inhibition of growth at 10 µM: HL-60, 48 h, read-out: GI
[6] = tested on: HL-60; test: Growth inhibition of human HL60 cells at 20 uM after 48 hrs by MTT assay relative to control; assay type: functional; settings: for inhibition of growth at 20 µM: HL-60, 48 h, read-out: GI
[7] = tested on: HL-60; test: Growth inhibition of human HL60 cells at 40 uM after 48 hrs by MTT assay relative to control; assay type: functional; settings: for inhibition of growth at 40 µM: HL-60, 48 h, read-out: GI
[8] = tested on: HL-60; test: Growth inhibition of human HL60 cells after 48 hrs by MTT assay; assay type: functional, cell-based; settings: HL-60, 48 h
Method in brief: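 HL-60 human promyelocytic leukemia cells; proliferation inhibition of the cells measured and reported as IC50; values are mean ± SE of at least three independent experiments.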

[9] = Induction of nanoparticle formation in DMSO/deionized water at 1.5 mg/ml
[10] = Induction of nanoparticle formation in DMSO/deionized water after 25 days by dynamic light scattering assay
[11] = tested on: HL-60; test: Induction of apoptosis in human HL60 cells assessed as downregulation of procaspase-3 expression after 24 hrs by Western blot method; assay type: functional, cell-based
Method in brief: (§1)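 HL-60 cells treated at different concentrations; lysates probed with specific antibodies against procaspase-3, cleaved caspase-9, PARP, Bcl-2, phospho-P70S6K and phospho-Akt; actin used as loading control.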

[12] = tested on: HL-60; test: Induction of apoptosis in human HL60 cells assessed as caspase-9 cleavage after 24 hrs by Western blot method; assay type: functional, cell-based; method in brief: as §1
[13] = tested on: HL-60; test: Induction of apoptosis in human HL60 cells assessed as PARP cleavage up to 4 uM after 24 hrs by Western blot method; assay type: functional, cell-based; method in brief: as §1
[14] = tested on: HL-60; test: Induction of apoptosis in human HL60 cells assessed as downregulation of Bcl2 expression up to 4 uM after 24 hrs by Western blot method; assay type: functional, cell-based; method in brief: as §1
[15] = species: Homo sapiens; test: Inhibition of PI3K in human HL60 cells assessed as reduction in Akt phosphorylation at Ser473-residue up to 4 uM after 24 hrs by Western blot method; assay type: cell-based; method in brief: as §1
[16] = biological target: Serine/threonine-protein kinase mTOR (Homo sapiens) (UniProt P42345); test: Inhibition of mTOR in human HL60 cells assessed as reduction in P70S6K phosphorylation at Thr389-residue up to 4 uM after 24 hrs by Western blot method; assay type: cell-based; method in brief: as §1

IC50 [8] [µM]	SMILES	inhibition of growth at 0.63 µM [1] [%]	inhibition of growth at 1.25 µM [2] [%]	inhibition of growth at 2.5 µM [3] [%]	inhibition of growth at 5 µM [4] [%]	inhibition of growth at 10 µM [5] [%]	inhibition of growth at 20 µM [6] [%]	inhibition of growth at 40 µM [7] [%]	further results
5.64	CC(=O)NN/C=C1/C[C@]2(C)[C@H]3CC=C4[C@@H]5[C@@H](C)[C@H](C)CC[C@]5(C(=O)O)CC[C@@]4(C)[C@]3(C)CC[C@H]2C(C)(C)C1=O	9.96	20.7	28.8	41.7	61.7	69.7	93.1	
40	C[C@H]1[C@H](C)CC[C@]2(C(=O)O)CC[C@]3(C)C(=CC[C@@H]4[C@@]5(C)Cc6sc(N)nc6C(C)(C)[C@@H]5CC[C@]43C)[C@H]12						12.9	59.2	growth inhibition (GI) [1]: inactive; growth inhibition (GI) [2]: inactive; growth inhibition (GI) [3]: inactive; growth inhibition (GI) [4]: inactive; growth inhibition (GI) [5]: inactive
	C[C@H]1[C@H](C)CC[C@]2(C(=O)N3CCNCC3)CC[C@]3(C)C(=CC[C@@H]4[C@@]5(C)Cc6cn[nH]c6C(C)(C)[C@@H]5CC[C@]43C)[C@H]12								Activity [9]: Active; Activity [10]: Active; Activity [11]: Dose-dependent effect; Activity [12]: Dose-dependent effect; Activity [13]: Active; Activity [14]: Active; inhibition [15]: Active; inhibition [16]: Active
2.64	C[C@H]1[C@H](C)CC[C@]2(C(=O)N3CCNCC3)CC[C@]3(C)C(=CC[C@@H]4[C@@]5(C)CCC(=O)C(C)(C)[C@@H]5CC[C@]43C)[C@H]12	10.6	22.5	43.7	82.2	92.7	92.5	94.8	
> 40	C[C@H]1[C@H](C)CC[C@]2(C(=O)O)CC[C@]3(C)C(=CC[C@@H]4[C@@]5(C)CCC(=O)C(C)(C)[C@@H]5CC[C@]43C)[C@H]12 [URSONIC ACID]								growth inhibition (GI) [1]: inactive; growth inhibition (GI) [2]: inactive; growth inhibition (GI) [3]: inactive; growth inhibition (GI) [4]: inactive; growth inhibition (GI) [5]: inactive; growth inhibition (GI) [6]: inactive; growth inhibition (GI) [7]: inactive
5.21	C[C@H]1[C@H](C)CC[C@]2(C(=O)N(CCO)CCO)CC[C@]3(C)C(=CC[C@@H]4[C@@]5(C)Cc6cn[nH]c6C(C)(C)[C@@H]5CC[C@]43C)[C@H]12	3.54	2.47	19.3	64.8	86.8	94	93.6	
< 0.63	COc1cccc2c1C(=O)c1c(O)c3c(c(O)c1C2=O)C[C@@](O)(C(=O)CO)C[C@@H]3O[C@H]1C[C@H](N)[C@H](O)[C@H](C)O1 [DOXORUBICIN]	80.8	82.5	85.6	95.4	> 99	> 99	> 99	
